Where two headings read alike, the source gives them in different places.
Tests used:
[1] = test system: HeLa cervical cancer cell line; assay: Resazurin cytotoxicity assay, HeLa; type: cell-based
[2] = test system: HCC70 triple negative breast cancer cell line; assay: Resazurin cytotoxicity assay, HCC70; type: cell-based; conditions: for IC50: read-out: HCC70 IC50 and SD
[3] = test system: MCF-7 hormone responsive breast cancer cell line; assay: Resazurin cytotoxicity assay, MCF-7; type: cell-based; conditions: for IC50: read-out: MCF-7 IC50 and SD
[4] = test system: non-tumorigenic breast epithelial cell line MCF12A; assay: Resazurin cytotoxicity assay, MCF-12A; type: cell-based; conditions: read-out: MCF-12A IC50 and SD
[5] = test system: cancer cell lines (HeLa, HCC70, MCF-7); assay: Resazurin cytotoxicity assay, cancer cell lines as a group; type: cell-based; conditions: read-out: IC50 values against the cancer cells
How it was run: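 HeLa, HCC70 and MCF-7 cells seeded at 5000 cells/well and left to attach overnight (37 °C, 9 % CO2). Treated 96 h with test compound (15.63–500.00 μM), 2 % (v/v) DMSO vehicle, or paclitaxel control (0.16–500 nM). Resazurin then added for 2–4 h; fluorescence read at ex 560/em 590 nm. Done in triplicate; IC50 by non-linear regression.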

[6] = molecular target: T1, recombinant human topoisomerase I (Homo sapiens, UniProt P11387); assay: Topoisomerase I inhibition; type: biochemical
T1 sequence (P11387 1-765): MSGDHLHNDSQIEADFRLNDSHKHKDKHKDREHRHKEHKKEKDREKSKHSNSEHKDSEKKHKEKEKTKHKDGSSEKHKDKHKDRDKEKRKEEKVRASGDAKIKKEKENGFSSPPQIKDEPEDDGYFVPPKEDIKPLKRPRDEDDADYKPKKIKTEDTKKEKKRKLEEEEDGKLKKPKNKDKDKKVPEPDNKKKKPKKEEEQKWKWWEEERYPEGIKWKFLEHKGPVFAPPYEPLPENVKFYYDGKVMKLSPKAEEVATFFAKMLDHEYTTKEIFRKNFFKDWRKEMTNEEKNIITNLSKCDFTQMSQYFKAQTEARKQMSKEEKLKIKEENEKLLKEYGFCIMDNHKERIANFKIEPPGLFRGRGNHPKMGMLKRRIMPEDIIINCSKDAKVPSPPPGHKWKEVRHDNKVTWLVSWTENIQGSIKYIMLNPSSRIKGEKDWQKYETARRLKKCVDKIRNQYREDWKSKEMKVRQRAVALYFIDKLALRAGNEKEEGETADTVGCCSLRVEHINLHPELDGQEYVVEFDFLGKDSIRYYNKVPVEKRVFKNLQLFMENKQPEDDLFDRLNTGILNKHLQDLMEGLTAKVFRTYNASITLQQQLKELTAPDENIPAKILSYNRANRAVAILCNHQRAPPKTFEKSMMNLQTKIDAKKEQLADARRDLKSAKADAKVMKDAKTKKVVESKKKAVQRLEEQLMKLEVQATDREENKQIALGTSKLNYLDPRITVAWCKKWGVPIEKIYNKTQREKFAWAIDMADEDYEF

human genomic DNA (gDNA) = assay: Agarose gel electrophoresis, ethidium bromide displacement from gDNA; type: binding
How it was run: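 Human genomic DNA (100 ng) was incubated with test compound at 50 or 200 μM for 4 hours at 37 °C, alongside a 2 % (v/v) DMSO control and a cisplatin (200 μM) control. Mixtures with loading dye were run on a 0.8 % (w/v) agarose gel containing ethidium bromide, 45 min at 90 V in 1× TAE (40 mM Tris-acetate, 1 mM EDTA). Bands were imaged, and EtBr staining intensity was compared across lanes.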

calf thymus DNA = assay: Methylene blue DNA competition assay; type: binding; conditions: 50 and 200 μM, 100 ng calf thymus DNA, 15 μg/mL methylene blue
How it was run: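 Each 100 μL reaction held methylene blue (15 μg/mL), calf thymus DNA (100 ng) and test compound (50 or 200 μM) in MilliQ water, with a 0.05 % (v/v) DMSO vehicle control. Mixtures were incubated 10 minutes at room temperature in the dark. An emission scan was then recorded under fixed excitation. Runs were done in triplicate.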

[7] = molecular target: T2, bovine serum albumin (BSA) (Bos taurus, UniProt P02769); assay: BSA UV-Vis absorption titration; type: binding; conditions: 280 nm
T2 sequence (P02769 25-607): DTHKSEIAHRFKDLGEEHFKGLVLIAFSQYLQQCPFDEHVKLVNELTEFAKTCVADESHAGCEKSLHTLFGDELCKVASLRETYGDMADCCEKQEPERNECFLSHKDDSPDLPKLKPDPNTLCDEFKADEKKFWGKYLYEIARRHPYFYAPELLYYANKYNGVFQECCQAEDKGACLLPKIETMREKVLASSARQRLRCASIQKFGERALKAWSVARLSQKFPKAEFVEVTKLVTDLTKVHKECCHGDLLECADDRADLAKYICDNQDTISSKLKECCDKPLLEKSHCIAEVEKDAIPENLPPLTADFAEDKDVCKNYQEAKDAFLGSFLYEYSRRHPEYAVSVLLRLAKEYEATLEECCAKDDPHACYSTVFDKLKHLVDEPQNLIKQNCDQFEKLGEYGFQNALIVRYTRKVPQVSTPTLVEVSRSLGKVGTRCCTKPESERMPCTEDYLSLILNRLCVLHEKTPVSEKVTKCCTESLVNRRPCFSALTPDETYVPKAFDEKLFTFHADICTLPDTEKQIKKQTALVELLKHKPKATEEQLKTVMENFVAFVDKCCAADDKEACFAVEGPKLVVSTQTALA
How it was run: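 BSA (~20 μM, PBS pH 7.2; concentration set from ε280 = 43824 M−1 cm−1) titrated with test compound (0–~380 μM; stocks in MeOH). Equal compound volumes added to the sample and reference cells; each mixture incubated 2 min. BSA absorbance at 280 nm fitted to a double-reciprocal plot of 1/(A0−A) vs 1/[compound]. kapp taken as the intercept/slope ratio.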

[8] = molecular target: T2, bovine serum albumin (BSA); assay: BSA fluorescence quenching titration, with and without site markers; type: binding
How it was run: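 Emission spectra of BSA recorded at 293 K during titration with increasing test compound. Excitation 280 nm, emission 300–500 nm, slits 5 nm. Intensities corrected for inner filter effect using absorbances at the excitation and emission maxima. KSV from Stern-Volmer fit; kq = KSV/τ0, τ0 10−8 s. Site-marker runs: warfarin (site I) or ibuprofen (site II) added equimolar to BSA (each 5 μM) before titration.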

[9] = Time-dependent stability studies by UV-Vis spectrophotometry; type: physicochemical; conditions: 10^−5 M, 1 hour intervals for 24 hours
How it was run: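 Test compound was dissolved at 10−5 M in anhydrous DMSO at room temperature and filtered. UV-Vis spectra were then recorded hourly over 24 hours.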

[10] = (IC50 value in MCF12-A)/(IC50 value in cancer cell line)
[11] = Ibuprofen site marker (site II)
[12] = No Site marker, KSV=kq τ0, τ0 10^−8 s
[13] = 96 hours, non-cancerous control

apparent association constant (kapp) [7] [M⁻¹]	K SV [8, 11] [M⁻¹]	k q [8, 11] [M⁻¹ s⁻¹]	K SV ([8]; No Site marker) [M⁻¹]	k q [8, 12] [M⁻¹ s⁻¹]	K SV ([8]; Warfarin site marker (site I)) [M⁻¹]	k q ([8]; Warfarin site marker (site I)) [M⁻¹ s⁻¹]	Compound	Intensity of EtBr stained gDNA band (human genomic DNA (gDNA); higher concentration (200 μM))	Competition with methylene blue for DNA binding (intercalation) (calf thymus DNA)	IC50 ([3]; 96 hours) [µM]	IC50 [4, 13] [µM]	Stability in anhydrous DMSO (UV-Vis spectral changes) [9]	other results
–	–	–	–	–	–	–	CC(=O)O[C@H]1C(=O)[C@@]2(C)[C@H]([C@H](OC(=O)c3ccccc3)[C@]3(O)C[C@H](OC(=O)[C@H](O)[C@@H](NC(=O)c4ccccc4)c4ccccc4)C(C)=C1C3(C)C)[C@]1(OC(C)=O)CO[C@@H]1C[C@@H]2O [Paclitaxel, paclitaxel, reference compound]	–	–	–	–	–	SI (selectivity index), HeLa [1, 10]: 5.96; SI (selectivity index), HCC70 [2, 10]: 4.12; IC50 ([2]; Homo sapiens, HCC70, 96 h): 0.00392 ± 0.00103 µM; SI (selectivity index), MCF-7 [3, 10]: 6.73; IC50 ([3]; Homo sapiens, MCF7, 96 h): 0.0024 ± 0.00111 µM; IC50 ([4]; Homo sapiens, MCF-12A, 96 h): 0.0162 ± 0.00108 µM; IC50 [5]: 0.0024 to 0.00392 µM
–	–	–	–	–	–	–	CC[C@@]1(O)C(=O)OCc2c1cc1n(c2=O)Cc2cc3ccccc3nc2-1 [camptothecin, reference compound]	–	–	–	–	–	Inhibition of Topo I activity ([6]; 200 μM): failed to inhibit the enzyme
18900	9130	9.13e+11	69500	6.95e+12	1290	1.29e+11	cis‐Cl, trans‐P‐[RuCl2(PPh3)2(btm)] [Compound 3]	considerable dose‐dependent reduction in intensity	no effect on the ability of methylene blue to bind to the DNA	8.87 ± 1.12	36.5 ± 1.08	blue‐shifted and decreasing MLCT band at 525 nm and an emerging MLCT band at 437 nm	Inhibition of Topo I activity ([6]; 50 μM): complete inhibition of Topo I; IC50 ([1]; read-out: HeLa IC50 and SD, 96 hours): 6.29 ± 1.1 µM
90200	1360	1.36e+11	88400	8.84e+12	2090	2.09e+11	trans‐P‐[RuCl(PPh3)2(pmt)]Cl [Compound 1]	considerable dose‐dependent reduction in intensity	competitively bind to the calf thymus DNA in a concentration‐dependent manner	5.2	60.1	noticeable alterations in the electronic spectrum	Intensity of EtBr stained gDNA band (human genomic DNA (gDNA); lower concentration (50 μM), relative to DMSO control): decreases in the intensity of the EtBr stained gDNA; Inhibition of Topo I activity ([6]; 50 and 200 μM): inhibited Topo I activity; fold less cytotoxic towards HCC70 compared to MCF-7 ([2]; HCC70 versus MCF-7): more than 10 fold; IC50 ([2]; 96 hours): 75.5 µM
